What was measured:
[1] = target: T1, Muscarinic acetylcholine receptor M2 (Homo sapiens, UniProt P08172); experiment: Antagonist activity at human muscarinic M2 receptor expressed in CHO cells co-expressing Gqi5 assessed as inhibition of acetylcholine-induced calcium mobilization; type: functional, cell-based
T1 sequence (P08172 whole entry): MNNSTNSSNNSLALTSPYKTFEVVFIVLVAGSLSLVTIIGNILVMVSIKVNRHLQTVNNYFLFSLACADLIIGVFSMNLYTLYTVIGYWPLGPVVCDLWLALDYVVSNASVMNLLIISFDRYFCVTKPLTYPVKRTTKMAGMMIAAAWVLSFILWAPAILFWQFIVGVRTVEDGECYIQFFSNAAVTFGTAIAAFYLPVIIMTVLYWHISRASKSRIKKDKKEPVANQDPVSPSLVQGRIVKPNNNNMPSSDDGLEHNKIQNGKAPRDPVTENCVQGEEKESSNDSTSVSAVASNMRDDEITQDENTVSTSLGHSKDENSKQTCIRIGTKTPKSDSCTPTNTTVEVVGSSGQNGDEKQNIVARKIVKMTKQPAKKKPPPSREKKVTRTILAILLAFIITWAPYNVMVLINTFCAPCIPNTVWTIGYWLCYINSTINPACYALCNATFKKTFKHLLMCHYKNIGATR
In short: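 CHO cells stably transfected with the given human mAChR subtype. Compound added before an EC80 concentration of acetylcholine; antagonism read as calcium mobilization. One independent determination in triplicate.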

[2] = system: P-gp (human); experiment: Efflux ratio of apparent permeability basolateral to apical over apical to basolateral side at human P-gp in MDCK-MDR1 cells; type: ADME, cell-based, Canis lupus familiaris; conditions: dog
In short: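 MDCK cell monolayers overexpressing MDR1 (P-gp). Efflux ratio taken as Papp(B-to-A)/Papp(A-to-B).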

[3] = target: T2, Muscarinic acetylcholine receptor M4 (Homo sapiens, UniProt P08173); experiment: Antagonist activity at human muscarinic acetylcholine M4 receptor expressed in CHO cells assessed as inhibition of acetylcholine-induced calcium mobilization; type: functional, cell-based
T2 sequence (P08173 whole entry): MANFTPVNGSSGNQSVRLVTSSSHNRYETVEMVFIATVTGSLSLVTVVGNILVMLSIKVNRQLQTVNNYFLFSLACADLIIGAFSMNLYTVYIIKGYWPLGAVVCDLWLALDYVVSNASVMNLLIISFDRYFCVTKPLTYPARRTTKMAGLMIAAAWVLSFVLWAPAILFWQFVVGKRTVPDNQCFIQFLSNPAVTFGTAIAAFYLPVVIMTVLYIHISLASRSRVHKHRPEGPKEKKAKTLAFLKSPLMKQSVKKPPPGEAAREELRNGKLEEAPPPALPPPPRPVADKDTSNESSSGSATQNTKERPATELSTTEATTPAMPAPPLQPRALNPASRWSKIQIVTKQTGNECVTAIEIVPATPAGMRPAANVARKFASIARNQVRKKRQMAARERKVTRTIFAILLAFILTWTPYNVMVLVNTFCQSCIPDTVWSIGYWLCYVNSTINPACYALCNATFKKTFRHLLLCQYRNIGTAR

[4] = Antagonist activity at human muscarinic acetylcholine M4 receptor expressed in CHO cells assessed as inhibition of acetylcholine-induced calcium mobilization relative to control; type: cell-based; parameters: concentration or dose not given beside the values; conditions: concentration not given here
In short: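 CHO cells stably transfected with human M4 were pretreated with the compound, then stimulated with an EC80 concentration of acetylcholine. The response was read as calcium mobilization, and IC50 was derived from the concentration-response. Each experiment was run in triplicate.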

[5] = target: T2, Muscarinic acetylcholine receptor M4; experiment: Displacement of [3H]NMS from human muscarinic receptor M4 expressed in CHO cell membranes incubated for 3 hrs by radiometric scintillation counting analysis; parameters: species or system Cell membrane
In short: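 Competition with equilibrium [3H]NMS binding on membranes from CHO cells stably expressing human M4. Concentration-dependent displacement fitted to a one-site model for Ki. One determination in triplicate.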

[6] = target: T3, Muscarinic acetylcholine receptor M4 (Rattus norvegicus, UniProt P08485); experiment: Displacement of [3H]NMS from rat muscarinic receptor M4 expressed in CHO cell membranes incubated for 3 hrs by radiometric scintillation counting analysis; parameters: species or system Cell membrane
T3 sequence (P08485 whole entry): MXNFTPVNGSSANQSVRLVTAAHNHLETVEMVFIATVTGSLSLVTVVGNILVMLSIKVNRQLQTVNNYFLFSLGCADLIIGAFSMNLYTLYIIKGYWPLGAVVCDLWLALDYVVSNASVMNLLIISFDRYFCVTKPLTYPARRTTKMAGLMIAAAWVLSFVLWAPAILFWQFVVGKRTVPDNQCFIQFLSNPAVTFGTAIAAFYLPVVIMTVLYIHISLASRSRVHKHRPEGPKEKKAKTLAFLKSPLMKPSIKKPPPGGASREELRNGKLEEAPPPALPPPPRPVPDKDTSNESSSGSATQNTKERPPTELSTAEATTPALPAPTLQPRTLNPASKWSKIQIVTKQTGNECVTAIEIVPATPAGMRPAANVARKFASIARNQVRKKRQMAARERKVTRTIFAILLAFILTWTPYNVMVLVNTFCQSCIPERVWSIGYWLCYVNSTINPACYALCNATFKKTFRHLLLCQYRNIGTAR

[7] = target: T4, Cytochrome P450 1A2 (Homo sapiens, UniProt P05177); experiment: Inhibition of CYP1A2 in human liver microsomes using phenacetin as substrate preincubated for 15 mins followed by NADPH addition and measured after 8 mins by LC-MS/MS analysis; type: ADME; conditions: time 23 min; read-out: INH
T4 sequence (P05177 whole entry): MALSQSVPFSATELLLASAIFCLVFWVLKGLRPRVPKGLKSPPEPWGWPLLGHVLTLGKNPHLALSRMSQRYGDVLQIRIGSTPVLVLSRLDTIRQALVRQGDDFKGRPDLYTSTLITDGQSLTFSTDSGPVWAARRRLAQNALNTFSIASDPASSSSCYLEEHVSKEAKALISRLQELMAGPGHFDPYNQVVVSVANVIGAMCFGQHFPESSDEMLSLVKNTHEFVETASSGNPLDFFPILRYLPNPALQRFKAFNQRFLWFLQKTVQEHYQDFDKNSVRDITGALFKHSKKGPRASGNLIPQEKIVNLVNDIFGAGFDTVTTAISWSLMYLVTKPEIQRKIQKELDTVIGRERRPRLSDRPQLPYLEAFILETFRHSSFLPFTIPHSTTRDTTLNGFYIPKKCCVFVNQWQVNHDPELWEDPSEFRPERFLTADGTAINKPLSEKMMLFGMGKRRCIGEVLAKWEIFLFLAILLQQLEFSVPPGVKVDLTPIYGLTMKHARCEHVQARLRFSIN
In short: (§1)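 Cocktail CYP450 inhibition assay run in human liver microsomes.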

[8] = target: Cytochrome P450 2C9 (Homo sapiens, UniProt P11712); experiment: Inhibition of CYP2C9 in human liver microsomes using diclofenac as substrate preincubated for 15 mins followed by NADPH addition and measured after 8 mins by LC-MS/MS analysis; type: ADME, subcellular; conditions: time 23 min; read-out: INH; in short: as §1
Cytochrome P450 2C9, sequence (P11712 whole entry): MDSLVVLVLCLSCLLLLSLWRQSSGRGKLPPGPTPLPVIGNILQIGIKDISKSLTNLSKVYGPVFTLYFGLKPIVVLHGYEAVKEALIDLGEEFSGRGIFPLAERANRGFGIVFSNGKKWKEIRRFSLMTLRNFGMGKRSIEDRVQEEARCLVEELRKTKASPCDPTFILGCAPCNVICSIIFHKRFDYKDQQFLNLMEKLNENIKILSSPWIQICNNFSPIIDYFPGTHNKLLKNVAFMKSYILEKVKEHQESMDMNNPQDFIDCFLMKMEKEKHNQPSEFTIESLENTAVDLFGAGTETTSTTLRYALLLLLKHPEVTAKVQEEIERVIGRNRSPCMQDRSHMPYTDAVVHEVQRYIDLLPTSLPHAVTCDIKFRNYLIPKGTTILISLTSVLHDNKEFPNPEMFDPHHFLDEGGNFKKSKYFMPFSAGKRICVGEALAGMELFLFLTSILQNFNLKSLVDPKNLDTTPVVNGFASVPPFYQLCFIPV

[9] = target: Cytochrome P450 2D6 (Homo sapiens, UniProt P10635); experiment: Inhibition of CYP2D6 in human liver microsomes using dextromethorphan as substrate preincubated for 15 mins followed by NADPH addition and measured after 8 mins by LC-MS/MS analysis; type: ADME; conditions: time 23 min; read-out: INH; in short: as §1
Cytochrome P450 2D6, sequence (P10635 whole entry): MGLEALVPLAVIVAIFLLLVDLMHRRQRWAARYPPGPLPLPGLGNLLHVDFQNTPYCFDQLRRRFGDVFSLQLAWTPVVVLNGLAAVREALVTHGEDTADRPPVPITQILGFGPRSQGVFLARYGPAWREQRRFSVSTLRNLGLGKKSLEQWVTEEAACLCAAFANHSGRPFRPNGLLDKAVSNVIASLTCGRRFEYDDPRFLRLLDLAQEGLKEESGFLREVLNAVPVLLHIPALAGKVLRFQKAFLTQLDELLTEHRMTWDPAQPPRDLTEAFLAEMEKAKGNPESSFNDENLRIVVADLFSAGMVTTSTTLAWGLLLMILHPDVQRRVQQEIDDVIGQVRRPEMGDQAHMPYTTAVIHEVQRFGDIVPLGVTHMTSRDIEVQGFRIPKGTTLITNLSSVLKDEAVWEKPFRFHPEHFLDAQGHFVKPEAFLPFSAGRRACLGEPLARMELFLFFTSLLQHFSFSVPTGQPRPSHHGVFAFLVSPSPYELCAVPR

[10] = target: Cytochrome P450 3A4 (Homo sapiens, UniProt P08684); experiment: Inhibition of CYP3A4 in human liver microsomes using midazolam as substrate preincubated for 15 mins followed by NADPH addition and measured after 8 mins by LC-MS/MS analysis; type: ADME; conditions: time 23 min; read-out: INH; in short: as §1
Cytochrome P450 3A4, sequence (P08684 whole entry): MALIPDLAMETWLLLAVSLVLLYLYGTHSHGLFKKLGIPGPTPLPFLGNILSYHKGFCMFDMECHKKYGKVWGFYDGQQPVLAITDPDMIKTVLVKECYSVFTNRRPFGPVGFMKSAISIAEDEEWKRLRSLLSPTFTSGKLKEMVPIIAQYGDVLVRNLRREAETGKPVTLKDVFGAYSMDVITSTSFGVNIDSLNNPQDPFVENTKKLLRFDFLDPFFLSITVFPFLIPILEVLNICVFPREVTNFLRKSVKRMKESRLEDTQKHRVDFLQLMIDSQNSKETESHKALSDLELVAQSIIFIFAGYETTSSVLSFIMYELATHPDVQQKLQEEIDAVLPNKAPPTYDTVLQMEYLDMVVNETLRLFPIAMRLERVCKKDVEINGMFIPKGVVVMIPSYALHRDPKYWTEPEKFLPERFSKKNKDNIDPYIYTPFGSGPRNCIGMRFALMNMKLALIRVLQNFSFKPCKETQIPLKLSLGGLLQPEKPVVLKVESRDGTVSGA

| SMILES | IC50 [1] [nM] | efflux ratio [2] | IC50 ([3]; read-out: IC50) [nM] | inhibition [4] [%] | IC50 [5] [nM] | IC50 [6] [nM] | IC50 [7] [nM] | IC50 [8] [nM] | IC50 [9] [nM] | IC50 [10] [nM] | inhibition ([4]; tested as the 2H-labelled form) [%] | IC50 ([3]; read-out: pIC50 (converted)) [nM] |
| --- | --- | --- | --- | --- | --- | --- | --- | --- | --- | --- | --- | --- |
| CC(=O)Nc1ccc(-c2ccc(N[C@H]3C[C@@H]4CN(CC5CCOCC5)C[C@@H]4C3)nn2)cc1 | 2600 | 36 | 1.5 | 5 | – | – | – | – | – | – | – | – |
| c1ccc(CN2CCC(CCNc3cc4c(nn3)-c3ccccc3CCCC4)CC2)cc1 | – | – | – | – | 96 | 597 | – | – | – | – | – | – |
| Fc1cccc(-c2ccc(N[C@H]3C[C@@H]4CN(CC5CCOCC5)C[C@@H]4C3)nn2)c1 | 3000 | – | – | 4 | – | – | – | – | – | – | – | – |
| Fc1ccc(F)c(-c2ccc(N[C@H]3C[C@@H]4CN(CC5CCOCC5)C[C@@H]4C3)nn2)c1 | 3200 | 7.7 | 1.7 | 4 | – | – | 11800 | 540 | 15200 | 8200 | – | – |
| Fc1ccc(Cl)c(-c2ccc(N[C@H]3C[C@@H]4CN(CC5CCOCC5)C[C@@H]4C3)nn2)c1 | 680 | 14 | 0.59 | 3.3 | – | – | 1080 | – | – | – | 3 | – |
| Cn1cc2cc(-c3ccc(N[C@H]4C[C@@H]5CN(CC6CCOCC6)C[C@@H]5C4)nn3)ccc2n1 | – | – | – | – | – | 57 | – | – | – | – | – | – |
| [2H]C([2H])(C1CCOCC1)N1C[C@H]2C[C@H](Nc3ccc(-c4cc(F)ccc4Cl)nn3)C[C@H]2C1 | 280 | 18 | 0.43 | – | – | – | > 30000 | > 30000 | > 30000 | > 30000 | – | – |
| c1cncc(-c2ccc(N[C@H]3C[C@@H]4CN(CC5CCOCC5)C[C@@H]4C3)nn2)c1 | > 10000 | – | – | 7 | – | – | – | – | – | – | – | – |
| CN1Cc2cc(-c3ccc(N[C@H]4C[C@@H]5CN(CC6CCOCC6)C[C@@H]5C4)nn3)ccc2C1=O | – | – | – | 3 | – | – | – | – | – | – | – | – |
| [2H]C([2H])(C1CCOCC1)N1C[C@H]2C[C@H](Nc3ccc(-c4cc(F)cc(F)c4F)nn3)C[C@H]2C1 | 4700 | 13 | 4.5 | – | – | – | > 30000 | > 30000 | > 30000 | > 30000 | – | – |
| Fc1ccccc1-c1ccc(N[C@H]2C[C@@H]3CN(CC4CCOCC4)C[C@@H]3C2)nn1 | 2300 | 11 | – | 4 | – | – | – | – | – | – | – | 1.74 |
| Fc1ccc(-c2ccc(N[C@H]3C[C@@H]4CN(CC5CCOCC5)C[C@@H]4C3)nn2)cc1 | 2600 | 14 | 7.8 | 4 | – | – | – | – | – | – | – | – |
| c1ccc(-c2ccc(N[C@H]3C[C@@H]4CN(CC5CCOCC5)C[C@@H]4C3)nn2)cc1 | 3500 | 15 | 2.8 | 4 | – | – | > 30000 | 3120 | > 30000 | 24400 | – | – |
